Activity calls are given as the source filed them. The rule behind the calls is not given here.
Key:
Blood = test: Cytotoxicity against human whole blood assessed as hemolysis at 1 mM; type: tissue-based; details: 1000 µM
Procedure, shortened: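 Human whole blood anticoagulated with lepirudin, exposed to compound at up to 1 mM; hemolysis checked.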

Toll-like receptor 4 [1] = target: T1, Toll-like receptor 4 (Mus musculus, UniProt Q9QUK6); test: Inhibition of LPS-induced TLR4 activation in mouse RAW264.7 cells assessed as reduction in NO production after 18 to 24 hrs; type: cell-based
T1 sequence (Q9QUK6 whole entry): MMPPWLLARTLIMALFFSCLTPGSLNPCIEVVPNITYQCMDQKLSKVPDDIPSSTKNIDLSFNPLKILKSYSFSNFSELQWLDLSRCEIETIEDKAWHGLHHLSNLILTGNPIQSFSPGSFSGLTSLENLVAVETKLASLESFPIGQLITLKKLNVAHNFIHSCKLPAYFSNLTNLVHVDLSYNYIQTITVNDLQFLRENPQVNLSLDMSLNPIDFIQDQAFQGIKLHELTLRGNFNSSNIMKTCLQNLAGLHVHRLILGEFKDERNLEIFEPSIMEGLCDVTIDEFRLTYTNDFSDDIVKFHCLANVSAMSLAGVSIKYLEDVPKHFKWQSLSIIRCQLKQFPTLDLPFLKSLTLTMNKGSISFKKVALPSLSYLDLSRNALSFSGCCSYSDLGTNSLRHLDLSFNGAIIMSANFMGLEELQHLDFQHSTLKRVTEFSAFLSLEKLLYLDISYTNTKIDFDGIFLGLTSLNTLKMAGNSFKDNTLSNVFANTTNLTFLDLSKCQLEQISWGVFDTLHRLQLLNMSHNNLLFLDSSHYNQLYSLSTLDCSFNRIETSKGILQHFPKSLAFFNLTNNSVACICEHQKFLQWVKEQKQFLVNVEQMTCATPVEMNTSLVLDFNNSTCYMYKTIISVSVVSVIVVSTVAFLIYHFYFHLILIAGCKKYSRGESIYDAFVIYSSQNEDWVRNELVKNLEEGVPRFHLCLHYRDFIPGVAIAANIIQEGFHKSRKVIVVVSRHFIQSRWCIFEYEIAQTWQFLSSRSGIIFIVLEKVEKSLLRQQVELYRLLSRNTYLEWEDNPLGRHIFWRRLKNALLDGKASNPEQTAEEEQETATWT
Procedure, shortened: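 RAW264.7 cells, 100,000 per well, grown 24 h in RPMI with 10% FBS, then switched to unsupplemented RPMI. LPS and compound added together, 18–24 h at 37 °C. Medium nitrite measured with 2,3-diaminonaphthalene (ex 365/em 450 nm) against a nitrite standard curve. Quadruplicate; IC50 by a modified Kou-type method.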

[2] = target: Calcium/calmodulin-dependent protein kinase type 1 (Homo sapiens) (UniProt Q14012); test: Inhibition of CAMK1 at 16 uM by luciferase fragment complementation assay
Chain of Calcium/calmodulin-dependent protein kinase type 1 (Homo sapiens) (Q14012 whole entry, looked up, the tested form may be a part): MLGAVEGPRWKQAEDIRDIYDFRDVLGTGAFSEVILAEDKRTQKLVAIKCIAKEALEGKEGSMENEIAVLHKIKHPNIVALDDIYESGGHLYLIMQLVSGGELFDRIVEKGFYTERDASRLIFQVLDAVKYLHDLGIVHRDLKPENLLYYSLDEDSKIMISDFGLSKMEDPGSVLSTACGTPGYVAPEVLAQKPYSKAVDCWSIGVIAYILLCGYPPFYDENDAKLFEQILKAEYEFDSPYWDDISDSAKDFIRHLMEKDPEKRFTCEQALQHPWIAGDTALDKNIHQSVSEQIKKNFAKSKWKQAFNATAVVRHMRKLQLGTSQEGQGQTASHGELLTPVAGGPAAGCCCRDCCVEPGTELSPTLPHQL

[3] = target: Mitogen-activated protein kinase 1 (Homo sapiens) (UniProt P28482); test: Inhibition of […] at 16 uM by luciferase fragment complementation assay
Chain of Mitogen-activated protein kinase 1 (Homo sapiens) (P28482 whole entry, the tested form may be a part): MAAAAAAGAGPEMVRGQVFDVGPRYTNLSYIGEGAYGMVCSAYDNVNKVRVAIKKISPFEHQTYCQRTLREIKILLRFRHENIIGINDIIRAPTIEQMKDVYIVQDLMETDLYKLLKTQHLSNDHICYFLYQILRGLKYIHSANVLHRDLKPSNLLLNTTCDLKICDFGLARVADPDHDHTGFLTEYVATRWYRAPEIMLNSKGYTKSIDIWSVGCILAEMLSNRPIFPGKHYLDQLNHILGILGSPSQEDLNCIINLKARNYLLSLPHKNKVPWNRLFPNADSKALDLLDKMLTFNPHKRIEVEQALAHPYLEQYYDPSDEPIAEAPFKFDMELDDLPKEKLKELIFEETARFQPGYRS

[4] = target: Serine/threonine-protein kinase pim-1 (Homo sapiens) (UniProt P11309); test: Inhibition of PIM1 at 16 uM by luciferase fragment complementation assay
Chain of Serine/threonine-protein kinase pim-1 (Homo sapiens) (P11309 whole entry, looked up, the tested form may be a part): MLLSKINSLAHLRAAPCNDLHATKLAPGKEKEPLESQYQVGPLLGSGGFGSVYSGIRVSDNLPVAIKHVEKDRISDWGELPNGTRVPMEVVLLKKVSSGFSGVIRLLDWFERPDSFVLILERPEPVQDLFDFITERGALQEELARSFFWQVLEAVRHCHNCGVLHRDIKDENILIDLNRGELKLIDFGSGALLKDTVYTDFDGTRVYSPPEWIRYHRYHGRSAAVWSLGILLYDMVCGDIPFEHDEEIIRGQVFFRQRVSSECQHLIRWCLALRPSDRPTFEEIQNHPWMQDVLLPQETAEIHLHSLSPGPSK

[5] = target: Serine/threonine-protein kinase PAK 1 (Homo sapiens) (UniProt Q13153); test: Inhibition of PAK1 at 16 uM by luciferase fragment complementation assay
Chain of Serine/threonine-protein kinase PAK 1 (Homo sapiens) (Q13153 whole entry, the tested form may be a part): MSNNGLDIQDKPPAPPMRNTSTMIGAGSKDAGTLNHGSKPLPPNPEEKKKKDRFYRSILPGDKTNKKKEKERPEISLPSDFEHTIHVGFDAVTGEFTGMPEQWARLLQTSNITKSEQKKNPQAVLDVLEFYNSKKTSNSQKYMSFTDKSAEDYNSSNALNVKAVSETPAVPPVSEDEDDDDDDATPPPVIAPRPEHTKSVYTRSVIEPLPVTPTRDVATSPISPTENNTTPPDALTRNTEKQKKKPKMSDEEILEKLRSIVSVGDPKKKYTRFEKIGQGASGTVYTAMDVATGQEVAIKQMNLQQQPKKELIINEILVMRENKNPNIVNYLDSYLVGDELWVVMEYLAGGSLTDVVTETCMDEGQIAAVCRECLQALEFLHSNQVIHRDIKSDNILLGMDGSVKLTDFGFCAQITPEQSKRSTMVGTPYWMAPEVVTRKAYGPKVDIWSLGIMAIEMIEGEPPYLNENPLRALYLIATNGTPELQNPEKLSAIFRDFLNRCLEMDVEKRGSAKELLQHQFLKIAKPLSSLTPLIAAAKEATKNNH

[6] = target: RAC-alpha serine/threonine-protein kinase (Homo sapiens) (UniProt P31749); test: Inhibition of AKT1 at 16 uM by luciferase fragment complementation assay
Chain of RAC-alpha serine/threonine-protein kinase (Homo sapiens) (P31749 whole entry, the tested form may be a part): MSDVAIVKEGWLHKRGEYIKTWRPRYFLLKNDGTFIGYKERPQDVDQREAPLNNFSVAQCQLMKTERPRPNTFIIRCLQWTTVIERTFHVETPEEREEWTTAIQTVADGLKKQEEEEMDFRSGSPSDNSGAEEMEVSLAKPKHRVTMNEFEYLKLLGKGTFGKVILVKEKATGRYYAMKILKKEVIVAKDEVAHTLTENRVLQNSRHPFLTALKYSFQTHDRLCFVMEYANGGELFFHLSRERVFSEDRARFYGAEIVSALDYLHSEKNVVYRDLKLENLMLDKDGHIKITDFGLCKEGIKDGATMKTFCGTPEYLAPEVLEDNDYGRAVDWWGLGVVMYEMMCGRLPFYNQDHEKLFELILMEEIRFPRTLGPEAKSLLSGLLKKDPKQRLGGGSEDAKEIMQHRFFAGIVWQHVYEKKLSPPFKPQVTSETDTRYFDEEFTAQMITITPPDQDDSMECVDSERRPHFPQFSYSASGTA

[7] = target: Hepatocyte growth factor receptor (Homo sapiens) (UniProt P08581); test: Inhibition of MET at 16 uM by luciferase fragment complementation assay
[8] = target: Platelet-derived growth factor receptor beta (Homo sapiens) (UniProt P09619); test: Inhibition of PDGFRB at 16 uM by luciferase fragment complementation assay
[9] = target: Serine/threonine-protein kinase PLK4 (Homo sapiens) (UniProt O00444); test: Inhibition of PLK4 at 16 uM by luciferase fragment complementation assay
[10] = target: Proto-oncogene tyrosine-protein kinase Src (Homo sapiens) (UniProt P12931); test: Inhibition of SRC at 16 uM by luciferase fragment complementation assay
Chain of Proto-oncogene tyrosine-protein kinase Src (Homo sapiens) (P12931 2-536 limits assumed): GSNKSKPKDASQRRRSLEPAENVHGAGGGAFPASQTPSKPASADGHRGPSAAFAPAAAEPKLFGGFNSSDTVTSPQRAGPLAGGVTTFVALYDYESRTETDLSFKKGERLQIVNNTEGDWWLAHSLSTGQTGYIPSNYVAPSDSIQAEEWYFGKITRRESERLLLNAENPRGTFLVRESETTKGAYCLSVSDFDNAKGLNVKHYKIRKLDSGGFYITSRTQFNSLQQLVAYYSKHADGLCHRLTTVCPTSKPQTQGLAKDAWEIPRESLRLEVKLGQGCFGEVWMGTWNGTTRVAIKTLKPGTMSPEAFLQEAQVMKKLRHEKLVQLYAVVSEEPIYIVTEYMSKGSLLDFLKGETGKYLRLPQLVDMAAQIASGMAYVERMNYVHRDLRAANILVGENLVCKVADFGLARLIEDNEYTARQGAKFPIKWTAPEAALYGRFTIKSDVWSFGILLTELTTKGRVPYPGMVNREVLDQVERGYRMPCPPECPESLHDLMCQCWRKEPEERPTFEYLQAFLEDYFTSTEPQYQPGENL

[11] = target: Protein kinase C gamma type (Homo sapiens) (UniProt P05129); test: Inhibition of PKCgamma at 16 uM by luciferase fragment complementation assay
[12] = target: Glycogen synthase kinase-3 alpha (Homo sapiens) (UniProt P49840); test: Inhibition of GSK3alpha at 16 uM by luciferase fragment complementation assay
Chain of Glycogen synthase kinase-3 alpha (Homo sapiens) (P49840 2-483 limits assumed): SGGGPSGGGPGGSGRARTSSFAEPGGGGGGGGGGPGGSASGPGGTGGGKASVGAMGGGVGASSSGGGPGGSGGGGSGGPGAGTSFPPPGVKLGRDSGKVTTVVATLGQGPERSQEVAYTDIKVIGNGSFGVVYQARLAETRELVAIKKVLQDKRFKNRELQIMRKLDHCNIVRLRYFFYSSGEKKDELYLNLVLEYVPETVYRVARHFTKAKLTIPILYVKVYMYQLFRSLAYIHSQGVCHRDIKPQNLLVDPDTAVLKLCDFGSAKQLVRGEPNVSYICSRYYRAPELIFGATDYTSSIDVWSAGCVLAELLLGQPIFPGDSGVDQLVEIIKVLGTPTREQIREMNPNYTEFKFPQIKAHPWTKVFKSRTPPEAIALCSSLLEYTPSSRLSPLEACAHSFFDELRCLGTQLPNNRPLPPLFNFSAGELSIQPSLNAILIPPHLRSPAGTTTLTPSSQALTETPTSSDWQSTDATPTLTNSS

[13] = target: Discoidin domain-containing receptor 2 (Homo sapiens) (UniProt Q16832); test: Inhibition of DDR2 at 16 uM by luciferase fragment complementation assay
Chain of Discoidin domain-containing receptor 2 (Homo sapiens) (Q16832 whole entry, the tested form may be a part): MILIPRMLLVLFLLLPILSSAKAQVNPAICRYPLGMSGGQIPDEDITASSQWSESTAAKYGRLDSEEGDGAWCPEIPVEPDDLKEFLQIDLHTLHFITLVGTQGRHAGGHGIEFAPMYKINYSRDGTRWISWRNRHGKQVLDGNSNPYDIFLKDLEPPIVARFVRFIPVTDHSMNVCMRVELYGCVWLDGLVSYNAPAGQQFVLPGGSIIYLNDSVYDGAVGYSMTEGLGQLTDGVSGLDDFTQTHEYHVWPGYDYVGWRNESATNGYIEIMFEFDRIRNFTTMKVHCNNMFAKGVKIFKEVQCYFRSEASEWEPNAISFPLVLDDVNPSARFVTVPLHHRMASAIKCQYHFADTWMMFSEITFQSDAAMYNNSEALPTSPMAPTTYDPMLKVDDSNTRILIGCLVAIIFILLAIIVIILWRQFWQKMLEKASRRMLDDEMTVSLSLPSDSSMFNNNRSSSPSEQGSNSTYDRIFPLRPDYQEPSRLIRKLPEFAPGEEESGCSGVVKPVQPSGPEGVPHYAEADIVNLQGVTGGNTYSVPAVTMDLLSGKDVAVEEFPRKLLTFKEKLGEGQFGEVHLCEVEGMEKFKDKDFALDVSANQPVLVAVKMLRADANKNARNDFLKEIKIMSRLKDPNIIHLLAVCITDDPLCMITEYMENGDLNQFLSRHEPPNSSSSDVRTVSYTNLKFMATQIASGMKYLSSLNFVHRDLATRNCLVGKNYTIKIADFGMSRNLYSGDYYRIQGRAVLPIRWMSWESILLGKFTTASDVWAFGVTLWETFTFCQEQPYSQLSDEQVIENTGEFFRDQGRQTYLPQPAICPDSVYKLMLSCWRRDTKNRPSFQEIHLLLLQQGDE

Toll-like receptor 4 [14] = target: T2, Toll-like receptor 4 (Homo sapiens, UniProt O00206); test: Inhibition of LPS-induced TLR4 activation in human whole blood assessed as inhibition of TNFalpha release at 500 uM preincubated for 5 to 10 mins
T2 sequence (O00206 whole entry): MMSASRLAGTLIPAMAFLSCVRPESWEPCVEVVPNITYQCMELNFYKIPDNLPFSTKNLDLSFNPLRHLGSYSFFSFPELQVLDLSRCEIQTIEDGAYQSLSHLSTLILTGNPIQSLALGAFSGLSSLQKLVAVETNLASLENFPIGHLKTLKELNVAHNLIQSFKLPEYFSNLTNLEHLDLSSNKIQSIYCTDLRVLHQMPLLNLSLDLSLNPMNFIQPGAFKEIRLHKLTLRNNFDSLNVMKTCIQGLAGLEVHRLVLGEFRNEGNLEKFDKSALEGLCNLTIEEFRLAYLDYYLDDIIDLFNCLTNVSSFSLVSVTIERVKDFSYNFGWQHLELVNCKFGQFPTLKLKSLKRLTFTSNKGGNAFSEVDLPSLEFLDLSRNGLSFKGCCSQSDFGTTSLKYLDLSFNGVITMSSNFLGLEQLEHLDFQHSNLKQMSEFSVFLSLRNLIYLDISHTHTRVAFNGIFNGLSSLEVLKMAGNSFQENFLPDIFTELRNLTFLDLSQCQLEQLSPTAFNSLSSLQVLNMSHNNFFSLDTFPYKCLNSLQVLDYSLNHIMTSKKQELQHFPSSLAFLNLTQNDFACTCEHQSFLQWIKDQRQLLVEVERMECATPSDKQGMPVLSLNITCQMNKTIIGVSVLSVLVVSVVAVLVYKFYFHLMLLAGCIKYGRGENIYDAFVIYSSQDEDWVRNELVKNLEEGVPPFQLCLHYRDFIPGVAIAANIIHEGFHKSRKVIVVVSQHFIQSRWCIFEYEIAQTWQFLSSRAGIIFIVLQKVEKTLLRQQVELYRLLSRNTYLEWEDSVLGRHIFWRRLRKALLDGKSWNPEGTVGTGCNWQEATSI
Procedure, shortened: (§1)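 Fresh human blood anticoagulated with lepirudin, preincubated with compound 5–10 min at 37 °C, then stimulated with 100 ng/mL ultrapure E. coli 0111:B4 LPS, rotating 2 h at 37 °C. Stopped with EDTA 10 mM final; plasma TNF-α, IL-8 and IL-6 measured by singleplex Bio-plex, expressed as % of LPS without inhibitor. n = 3 or 9, paired two-sided t-test.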

Toll-like receptor 4 [15] = target: T2, Toll-like receptor 4; test: Inhibition of LPS-induced TLR4 activation in human whole blood assessed as inhibition of IL-6 release at 500 uM preincubated for 5 to 10 mins; procedure, shortened: as §1
Toll-like receptor 4 [16] = target: T2, Toll-like receptor 4; test: Inhibition of LPS-induced TLR4 activation in human whole blood assessed as inhibition of IL-6 release preincubated for 5 to 10 mins; procedure, shortened: as §1
Toll-like receptor 4 [17] = target: T2, Toll-like receptor 4; test: Inhibition of LPS-induced TLR4 activation in human whole blood assessed as inhibition of IL-8 release preincubated for 5 to 10 mins; procedure, shortened: as §1
Toll-like receptor 4 [18] = target: T2, Toll-like receptor 4; test: Inhibition of LPS-induced TLR4 activation in human whole blood assessed as inhibition of IL-6 release at 250 uM preincubated for 5 to 10 mins; procedure, shortened: as §1
Toll-like receptor 4 [19] = target: T2, Toll-like receptor 4; test: Inhibition of LPS-induced TLR4 activation in human whole blood assessed as inhibition of TNFalpha release preincubated for 5 to 10 mins; procedure, shortened: as §1
Toll-like receptor 4 [20] = target: T2, Toll-like receptor 4; test: Inhibition of LPS-induced TLR4 activation in human whole blood assessed as inhibition of IL-8 release at 500 uM preincubated for 5 to 10 mins; procedure, shortened: as §1

| SMILES | IC50 (Toll-like receptor 4 [1]) [µM] | Activity (Blood) | further results |
| --- | --- | --- | --- |
| Cc1nn(Cc2ccccc2Cl)c(C)c1CN(C)CC(O)COc1ccc(Cl)c(Cl)c1 (racemic) | 20.1 | Non-toxic |  |
| C=Cc1ccccc1Cn1nc(C)c(CN(C)CC(O)COc2ccc(Cl)cc2)c1C (racemic) | 23.2 | Non-toxic |  |
| CCOc1ccc(OCC(O)CN(C)Cc2c(C)nn(Cc3ccccc3)c2C)cc1 (racemic) | 51.8 | Non-toxic |  |
| Cc1nn(Cc2ccccc2Cl)c(C)c1CN(C)CC(O)COc1ccccc1 (racemic) | 64.3 | Non-toxic |  |
| Cc1nn(Cc2ccccc2Cl)c(C)c1CN(C)CC(O)COc1ccc(C(F)(F)F)cc1 (racemic) | 23.7 | Non-toxic |  |
| COCCc1ccc(OCC(O)CN(C)Cc2c(C)nn(Cc3ccccc3Cl)c2C)cc1 (racemic) | 57.3 | Non-toxic |  |
| Cc1nn(Cc2ccccc2)c(C)c1CN(C)CC(O)COc1ccccc1 (racemic) | > 100 | Non-toxic | inhibition (Toll-like receptor 4 [14]): Active; inhibition (Toll-like receptor 4 [15]): Active; inhibition (Toll-like receptor 4 [16]): Dose-dependent effect; inhibition (Toll-like receptor 4 [17]): Dose-dependent effect; inhibition (Toll-like receptor 4 [18]): inactive; inhibition (Toll-like receptor 4 [19]): Dose-dependent effect; inhibition (Toll-like receptor 4 [20]): Active |
| CCOc1ccc(OCC(O)CN(C)Cc2c(C)nn(Cc3ccccc3C)c2C)cc1 (racemic) | 47.7 | Non-toxic |  |
| COc1ccccc1OCC(O)CN(C)Cc1c(C)nn(Cc2ccccc2Cl)c1C (racemic) | 92.5 | Non-toxic |  |
| Cc1nn(Cc2ccccc2C(F)(F)F)c(C)c1CN(C)CC(O)COc1ccc(C(F)(F)F)cc1 (racemic) | 27.3 | Non-toxic |  |
| Cc1nn(Cc2ccccc2Cl)c(C)c1CN(C)CC(O)COc1ccc(C#N)cc1 (racemic) | 52.7 | Non-toxic |  |
| C=CCOc1ccc(OCC(O)CN(C)Cc2c(C)nn(Cc3ccccc3C=C)c2C)cc1 (racemic) | 23.1 | Non-toxic |  |

Continued, in another order:

| IC50 (Toll-like receptor 4 [1]) [µM] | SMILES | Activity (Blood) | further results |
| --- | --- | --- | --- |
| 47.7 | CCOc1ccc(OCC(O)CN(C)Cc2c(C)nn(Cc3ccccc3F)c2C)cc1 (racemic) | Non-toxic |  |
| 16.1 | Cc1nn(Cc2ccccc2Cl)c(C)c1CN(C)CC(O)COc1ccc(Cl)cc1 (racemic) | Non-toxic | inhibition [2]: ≤ 27%; inhibition [3]: ≤ 27%; inhibition [4]: ≤ 27%; inhibition [5]: ≤ 27%; inhibition [6]: ≤ 27%; inhibition [7]: ≤ 27%; inhibition [8]: ≤ 27%; inhibition [9]: ≤ 27%; inhibition [10]: ≤ 27%; inhibition [11]: ≤ 27%; inhibition [12]: ≤ 27%; inhibition [13]: ≤ 27% |
| 15.6 | Cc1nn(Cc2ccccc2Cl)c(C)c1CN(C)C[C@H](O)COc1ccc(Cl)cc1 | Non-toxic |  |
| 24.8 | CCOc1ccc(OC[C@H](O)CN(C)Cc2c(C)nn(Cc3ccccc3Cl)c2C)cc1 | Non-toxic |  |
| 19.8 | CCOc1ccc(OCC(CN(C)Cc2c(C)nn(Cc3ccccc3Cl)c2C)OC)cc1 (racemic) |  |  |
| 15.5 | Cc1nn(Cc2ccccc2Cl)c(C)c1CN(C)C[C@@H](O)COc1ccc(Cl)cc1 | Non-toxic |  |
| 21.8 | CCOc1ccc(OCC(O)CN(C)Cc2c(C)nn(Cc3ccc(Cl)c(Cl)c3)c2C)cc1 (racemic) | Non-toxic |  |
| 44.6 | C=CCOc1ccc(OCC(O)CN(C)Cc2c(C)nn(Cc3ccccc3Cl)c2C)cc1 (racemic) | Non-toxic |  |
| 24.7 | C=Cc1ccccc1Cn1nc(C)c(CN(C)CC(O)COc2ccc(OCC)cc2)c1C (racemic) | Non-toxic |  |
| 16.5 | CCOc1ccc(OCC(O)CN(C)Cc2c(C)nn(Cc3cccc(Cl)c3)c2C)cc1 (racemic) | Non-toxic |  |
| 67.6 | CCOc1ccc(OCC(O)CN(C)Cc2c(C)nn(Cc3ccc(OC)cc3)c2C)cc1 (racemic) | Non-toxic |  |
| 32.1 | CCOc1ccc(OCC(O)CN(C)Cc2c(C)nn(Cc3ccccc3C(F)(F)F)c2C)cc1 (racemic) | Non-toxic |  |
| 24.3 | CCOc1ccc(OC[C@@H](O)CN(C)Cc2c(C)nn(Cc3ccccc3Cl)c2C)cc1 | Non-toxic |  |
| > 100 | CCOc1ccc(OCC(O)CN(C)Cc2c(C)nn(Cc3ccccc3OC)c2C)cc1 (racemic) | Non-toxic |  |

Reference: ChEMBL document CHEMBL1821673, “Development of β-amino alcohol derivatives that inhibit Toll-like receptor 4 mediated inflammatory response as potential antiseptics” (J Med Chem, 2011)
